The source made the active and inactive calls. No cut-off for these calls is given here.
Experiments:
West Nile virus = assay: Inhibition of West Nile virus NS2B-NS3 protease using 2-Abz-Gly-Leu-Lys-Arg-Gly-Gly-[…]-Tyr-NH2 as substrate at 50 uM preincubated with protein for 15 mins followed by substrate addition measured for 15 mins by FRET assay
Summary of the method: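 Linked WNV NS2B-NS3 protease (150 nM) was preincubated 15 min with inhibitor (50 μM final) in 50 mM Tris-HCl pH 9, 10% ethylene glycol, 0.0016% Brij 58. […] Percent inhibition was taken from the slope relative to the no-inhibitor control, in triplicate.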

[1] = Inhibition of Dengue virus serotype-2 NS2B-NS3 protease using 2-Abz-Nle-Lys-Arg-Arg-Ser-(3-NO2)-Tyr-NH2 as substrate preincubated with protein for 15 mins followed by substrate addition measured for 15 mins by FRET assay; parameters: species or system dengue virus type 2
Summary of the method: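 DENV-2 NS2B-NS3 linked construct at 30 nM (15 nM in some cases), same pH 9 Tris buffer, 15 min preincubation and FRET read-out. Eight inhibitor concentrations spanned 0–1, 0–2, 0–6 or 0–50 μM, with substrate at 50 μM. IC50 was fitted from triplicates.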

[2] = Inhibition of West Nile virus NS2B-NS3 protease using 2-Abz-Gly-Leu-Lys-Arg-Gly-Gly-[…]-Tyr-NH2 as substrate preincubated with protein for 15 mins followed by substrate addition measured for 15 mins by FRET assay
Summary of the method: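 WNV NS2B-NS3 linked construct at 75 nM (40 nM in one case) in pH 9 Tris buffer, preincubated 15 min with eight inhibitor concentrations (ranges 0–1 up to 0–50 μM). Substrate was 50 μM, with FRET readout over 15 min. IC50 was fitted from triplicates.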

[3] = molecular target: Prothrombin (Homo sapiens) (UniProt P00734); assay: Inhibition of thrombin (unknown origin) using Boc-Val-Pro-Arg-AMC as substrate at 25 uM preincubated with protein for 15 mins followed by substrate addition measured for 10 mins by continuous fluorimetric assay relative to control
Trypsin (Homo sapiens) = Trypsin (Homo sapiens) (UniProt P07477+P07478+P35030); assay: Inhibition of trypsin (unknown origin) using Boc-Val-Pro-Arg-AMC as substrate at 25 uM preincubated with protein for 15 mins followed by substrate addition by continuous fluorimetric assay relative to control
dengue virus type 2 = assay: Antiviral activity against Dengue virus serotype-2 infected in African green monkey Vero cells after 7 days by virus yield reduction assay; type: functional, organism-based
[4] = Retention time of compound by RP-HPLC analysis; type: physicochemical
[5] = Cytotoxicity against human HuH7 cells infected with Dengue virus serotype-2 assessed as cell viability after 48 hrs by Cell-Titer-Glo luminescent viability assay; type: cell-based, Huh-7
Summary of the method: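 Huh-7 cells (10^4/well) were seeded in DMEM + 10% FBS overnight, then infected with WT DENV-2 (MOI 1) in the presence of compound, triplicate per concentration. After 48 h at 37 °C, medium was replaced with fresh DMEM and viability was read by CellTiter-Glo luminescence. CC50 was determined.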

inhibition (West Nile virus) | IC50 [1] | IC50 [2] | inhibition [3] | inhibition (Trypsin (Homo sapiens)) | EC50 (dengue virus type 2) | Retention_time [4] | SMILES | Ki [1] | CC50 at 48 h [5] | Ki [2]
94.1% | 157 nM | 15900 nM | inactive | inactive |  |  | CC(C)(C)c1ccc(COc2ccc([C@@H](NC(=O)[C@H](CCCCN)NC(=O)[C@H](CCCNC(=N)N)NC(=O)c3cc4sccc4s3)C(N)=O)cc2)cc1 |  |  | 
101% | 28 nM | 117 nM | inactive | inactive | 7060 nM | 3.15 min | N=C(N)NCCC[C@H](NC(=O)c1cccs1)C(=O)N[C@@H](CCCCN)C(=O)N[C@@H](C(N)=O)c1ccc(OCc2ccc(C(F)(F)F)cc2)cc1 | 19 nM | > 100000 nM | 93 nM
85.2% | 121 nM |  | inactive | inactive |  |  | CC(C)(C)c1ccc(COc2ccc([C@@H](NC(=O)[C@H](CCCCN)NC(=O)[C@H](CCCNC(=N)N)NC(=O)c3sccc3Cl)C(N)=O)cc2)cc1 |  |  | 
98.7% | 199 nM | 604 nM | inactive | inactive | 7060 nM | 3.47 min | N=C(N)NCCC[C@H](NC(=O)c1cc2ccccc2s1)C(=O)N[C@@H](CCCCN)C(=O)N[C@@H](C(N)=O)c1ccc(OCc2ccc(C(F)(F)F)cc2)cc1 |  | 56800 nM | 
101% | 61 nM | 216 nM | inactive | inactive |  |  | N=C(N)NCCC[C@H](NC(=O)c1cccs1)C(=O)N[C@@H](CCCCN)C(=O)N[C@@H](C(N)=O)c1ccc(OCc2ccc(F)cc2)cc1 |  |  | 
99.4% | 148 nM | 487 nM | inactive | 59% |  |  | N=C(N)NCCC[C@H](NC(=O)c1cccs1)C(=O)N[C@@H](CCCCN)C(=O)N[C@@H](C(N)=O)c1ccc(OCC(=O)c2ccc(Br)cc2)cc1 |  |  | 
99.2% | 71 nM | 150 nM | inactive | inactive |  |  | N=C(N)NCCC[C@H](NC(=O)c1cccs1)C(=O)N[C@@H](CCCCN)C(=O)N[C@@H](C(N)=O)c1ccc(OCc2ccc(Br)cc2)cc1 |  |  | 
94.2% | 203 nM |  | inactive | inactive | 10500 nM | 3.39 min | N=C(N)NCCC[C@H](NC(=O)c1cc2ccsc2s1)C(=O)N[C@@H](CCCCN)C(=O)N[C@@H](C(N)=O)c1ccc(OCc2ccc(C(F)(F)F)cc2)cc1 |  | 48500 nM | 
99.7% | 69 nM | 224 nM | < 30% |  |  |  | N=C(N)NCCC[C@H](NC(=O)c1ccccc1)C(=O)N[C@@H](CCCCN)C(=O)N[C@@H](C(N)=O)c1ccc(OCc2ccc(C(F)(F)F)cc2)cc1 |  |  | 
99.6% | 111 nM | 371 nM | inactive | inactive |  |  | N=C(N)NCCC[C@H](NC(=O)c1ccc(Cl)s1)C(=O)N[C@@H](CCCCN)C(=O)N[C@@H](C(N)=O)c1ccc(OCc2ccc(Cl)cc2)cc1 |  |  | 

Further lines, the compound ahead of its results:

SMILES | inhibition (West Nile virus) | IC50 [1] | IC50 [2] | inhibition [3] | inhibition (Trypsin (Homo sapiens)) | EC50 (dengue virus type 2) | Retention_time [4] | Ki [1] | CC50 at 48 h [5] | Ki [2]
N=C(N)NCCC[C@H](NC(=O)c1cc2ccccc2s1)C(=O)N[C@@H](CCCCN)C(=O)N[C@@H](C(N)=O)c1ccc(OCc2ccccc2C(F)(F)F)cc1 | 93.1% | 243 nM |  | inactive | inactive |  |  |  |  | 
N=C(N)NCCC[C@H](NC(=O)c1nccs1)C(=O)N[C@@H](CCCCN)C(=O)N[C@@H](C(N)=O)c1ccc(OCc2c(Cl)cccc2Cl)cc1 | 99.1% | 50 nM | 166 nM | inactive | inactive |  |  |  |  | 
N=C(N)NCCC[C@H](NC(=O)c1cc2ccccc2s1)C(=O)N[C@@H](CCCCN)C(=O)N[C@@H](C(N)=O)c1ccc(OCc2ccccc2)cc1 | 97.1% | 451 nM |  | < 30% |  | 20400 nM | 3.13 min |  | > 100000 nM | 
COc1cccc(COc2ccc([C@@H](NC(=O)[C@H](CCCCN)NC(=O)[C@H](CCCNC(=N)N)NC(=O)c3nccs3)C(N)=O)cc2)c1 | 100% | 47 nM | 273 nM | inactive | inactive |  |  |  |  | 
N=C(N)NCCC[C@H](NC(=O)c1cc2sccc2s1)C(=O)N[C@@H](CCCCN)C(=O)N[C@@H](C(N)=O)c1ccc(OCc2c(Cl)cccc2Cl)cc1 | 99.2% | 158 nM | 785 nM | inactive | inactive | 5330 nM | 3.28 min |  | 34300 nM | 
N=C(N)NCCC[C@H](NC(=O)c1sccc1Cl)C(=O)N[C@@H](CCCCN)C(=O)N[C@@H](C(N)=O)c1ccc(OCc2ccc(Cl)cc2)cc1 | 99.3% | 120 nM | 821 nM | inactive | inactive |  |  |  |  | 
N=C(N)NCCC[C@H](NC(=O)c1cc2sccc2s1)C(=O)N[C@@H](CCCCN)C(=O)N[C@@H](C(N)=O)c1ccc(OCc2ccccc2C(F)(F)F)cc1 | 97.5% | 197 nM |  | inactive | inactive |  |  |  |  | 
N=C(N)NCCC[C@H](NC(=O)c1cc2sccc2s1)C(=O)N[C@@H](CCCCN)C(=O)N[C@@H](C(N)=O)c1ccc(OCc2ccc(Cl)cc2)cc1 | 93.8% | 170 nM |  | inactive | inactive |  |  |  |  | 
N=C(N)NCCC[C@H](NC(=O)c1ccc(Cl)s1)C(=O)N[C@@H](CCCCN)C(=O)N[C@@H](C(N)=O)c1ccc(OCc2ccccc2)cc1 | 98.4% | 177 nM | 457 nM | < 30% |  |  |  |  |  | 
N=C(N)NCCC[C@H](NC(=O)c1ccccc1)C(=O)N[C@@H](CCCCN)C(=O)N[C@@H](C(N)=O)c1ccc(OCc2ccc(Cl)c(Cl)c2)cc1 | 97.8% | 177 nM | 615 nM | < 30% |  |  |  |  |  | 
N=C(N)NCCC[C@H](NC(=O)c1cc(-c2ccccc2)cs1)C(=O)N[C@@H](CCCCN)C(=O)N[C@@H](C(N)=O)c1ccc(OCc2c(Cl)cccc2Cl)cc1 | 98% | 129 nM | 221 nM | inactive | inactive |  |  |  |  | 
N=C(N)NCCC[C@H](NC(=O)c1ccco1)C(=O)N[C@@H](CCCCN)C(=O)N[C@@H](C(N)=O)c1ccc(OCc2ccccc2)cc1 | 98.1% | 479 nM | 507 nM | < 30% |  |  |  |  |  | 
N=C(N)NCCC[C@H](NC(=O)/C=C/c1ccc(Cl)cc1)C(=O)N[C@@H](CCCCN)C(=O)N[C@@H](C(N)=O)c1ccc(OCc2ccccc2)cc1 | 99.4% | 721 nM | 368 nM | < 30% |  |  |  |  |  | 
N=C(N)NCCC[C@H](NC(=O)c1ccsc1)C(=O)N[C@@H](CCCCN)C(=O)N[C@@H](C(N)=O)c1ccc(OCc2ccccc2)cc1 | 98.2% | 179 nM | 490 nM | < 30% |  |  |  |  |  | 
N=C(N)NCCC[C@H](NC(=O)c1ccccc1)C(=O)N[C@@H](CCCCN)C(=O)N[C@@H](C(N)=O)c1ccc(OCc2ccccc2Cl)cc1 | 98.1% | 321 nM | 406 nM | < 30% |  |  |  |  |  | 
N=C(N)NCCC[C@H](NC(=O)c1cc2ccccc2s1)C(=O)N[C@@H](CCCCN)C(=O)N[C@@H](C(N)=O)c1ccc(OCc2c(Cl)cccc2Cl)cc1 | 95.9% | 183 nM |  | inactive | inactive |  |  |  |  | 
N=C(N)NCCC[C@H](NC(=O)C1CC1)C(=O)N[C@@H](CCCCN)C(=O)N[C@@H](C(N)=O)c1ccc(OCc2ccccc2)cc1 | 100% | 805 nM | 1660 nM | < 30% |  |  |  |  |  | 
N=C(N)NCCC[C@H](NC(=O)c1ccccc1F)C(=O)N[C@@H](CCCCN)C(=O)N[C@@H](C(N)=O)c1ccc(OCc2ccccc2)cc1 | 100% | 340 nM | 1290 nM | < 30% |  |  |  |  |  | 
N=C(N)NCCC[C@H](NC(=O)/C=C/c1ccccc1)C(=O)N[C@@H](CCCCN)C(=O)N[C@@H](C(N)=O)c1ccc(OCc2ccccc2)cc1 | 99.7% | 323 nM | 561 nM | < 30% |  |  |  |  |  | 
